We go through 84 variants from the RNAGym collection of RNA variant scans (doi:10.1038/s41586-018-0170-7).

Sequences and labels used below:
B1: tRNA (parent)
chain: GUUCCGUUGGCGUAAUGGUAACGCGUCUCCCUCCUAAGGAGAAGACUGCGGGUUCGAGUCCCGUACGGAACG

In the data set the parent is B1. The experiment in a line: yeast fitness, log relative to wild type (ln ratio); higher = fitter; tRNA-Arg(CCU), competitive growth, 37 C, 1 M NaCl. A digest of the protocol:
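For each genotype, fitness is defined as the natural log of its generation number over the wild type's. The tRNA-Arg(CCU) variant library was on a HIS3 centromeric plasmid in BY4742 with the chromosomal gene removed, and pools were first grown 4 generations in SC-HIS at 30 °C and then ~6.5 generations (~26.5 h) in SC-HIS 1M NaCl at 37 °C. Generations were calculated from OD-scaled log2 output/input frequency, weighted by inverse variance across replicates, using counts from 125 bp paired-end Illumina sequencing.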
G6U C27U A43C C46U C66A A69G A70G C71U: the “yeast fitness (ln)” value was -0.312.
Under G6U C46U C66A A70U stands 0.00243.
Under U2C G6A C46U C66U A69G A70G stands -0.0132; under G1A U2C G6A C27U, -0.0466.
Consider G1A G6U A43C C66A A69G A70G C71U, for which the “yeast fitness (ln)” value is -0.348.
G1A U2C C27U C46U C66U A70G C71U: the “yeast fitness (ln)” value is -0.0522.
The same measure for G6U C27U A43C A69G A70G C71U: -0.49; for G6A C27U C66U A69G A70G C71U: -0.256; for U2C A43C A70G: -0.00562.
In the case of G6A C27U C46U C66U A69G A70G C71U, the “yeast fitness (ln)” value is -0.215.
The same measure for G1A G6U C27U A43C C66A A70U: -0.264; for U2G G6U A43C C46U C66U C71U: -0.309.
The same measure for G1A U2G A43C A69G A70U C71U: -0.54; for G1A U2G A43C C46U C66A A70U C71U: -0.168; for G1A U2G G6U A43C C66A A70U C71U: -0.387.
Under U2C A43C C46U C66A C71U stands -0.1.
On to G1A A69G A70U, for which the “yeast fitness (ln)” value is -0.0407.
With G6A C27U A43C A69G A70U, the “yeast fitness (ln)” value is -0.345.
Take G1A C27U A69G A70G: the “yeast fitness (ln)” value is -0.215.
The same measure for U2C G6U C27U C46U C66A A70G: -0.0216; for G1A C66A A70U C71U: -0.144.
Under G1A C66U A69G C71U stands -0.515; under U2C C27U A43C C46U A70U, -0.14.
Under C27U A69G A70G C71U stands -0.223; under C66U A69G A70U, -0.0858; under G1A G6A A43C C66U A70G, -0.213.
Consider U2G G6A C46U A70G C71U, for which the “yeast fitness (ln)” value was -0.144.
Under U2G G6U A43C C46U C66A A69G C71U stands -0.462.
For the variant G1A G6A C27U A43C C66A A70G C71U, the “yeast fitness (ln)” value was -0.267.
As for U2C G6U C46U A69G A70G, the “yeast fitness (ln)” value was -0.0922.
Under U2C C27U A43C C46U C66A A70G stands -0.0421.
The same measure for U2C G6U C27U C46U C66A: -0.267; for U2G G6A C27U C46U A69G A70G: -0.174.
Under U2G G6A C46U A69G C71U stands -0.124.
With G1A G6U C27U A69G A70G, the “yeast fitness (ln)” value was -0.379.
Regarding U2C C66U A69G A70G C71U, the “yeast fitness (ln)” value was -0.101.
Under G1A U2G A43C C66U A69G A70U stands -0.287.
Under G6U A43C C66A A69G C71U stands -0.368; under G6A A43C C46U C66U A69G C71U, -0.558; under G1A G6U A43C C46U C66U A70G C71U, -0.278.
With G1A G6U C27U A43C C46U C66U A69G C71U, the “yeast fitness (ln)” value was -0.423.
The same measure for U2G A43C C46U C66A C71U: -0.148; for G6A C27U A43C C46U A70G C71U: -0.25; for U2G G6A A43C C66U A69G A70G: -0.257.
The same measure for U2G G6A A43C C66U A69G A70U: -0.235.
The same measure for U2C C27U C66U A70U C71U: -0.324; for U2C G6A C46U C66A A70G: -0.016; for U2G A43C C46U C66U A69G C71U: -0.279.
On to U2G G6U C27U A43C C66A A70U, for which the “yeast fitness (ln)” value was -0.0378.
Regarding U2C G6A C27U A43C C46U C66U A69G C71U, the “yeast fitness (ln)” value was -0.281.
Under G1A G6A A43C C46U C66U A70G stands -0.194; under G1A G6A A43C C46U C66U A70U, -0.24; under U2C G6A A69G A70G C71U, -0.394.
Take U2C C27U C66U A69G A70G: the “yeast fitness (ln)” value was -0.185.
In the case of U2C G6A C27U C66U A69G A70G, the “yeast fitness (ln)” value is -0.0504.
Under G1A G6U C27U C46U C66U A69G A70G C71U stands -0.388; under G1A U2G G6U C27U C66U A69G A70U C71U, -0.407.
Under U2G G6U C46U C66A A69G A70G stands -0.13; under G1A U2C C27U A43C C46U A70U, -0.072; under U2G C66U C71U, -0.181.
As to C27U A43C A69G A70U, the “yeast fitness (ln)” value is -0.204.
Under G1A U2G C27U C66A A70U C71U stands -0.243; under G6U A43C C46U A69G A70U, -0.236; under G1A U2G G6U A43C C66A A69G A70U C71U, -0.351.
The same measure for U2C G6U C27U A43C C46U A70U: -0.151; for A43C C46U A70G: -0.00498; for U2C G6A C46U C66U A69G A70G C71U: -0.00401.
G6U C27U C66A A69G C71U: the “yeast fitness (ln)” value is -0.806.
Turning to U2G G6U C46U A69G, the “yeast fitness (ln)” value is -0.157.
The same measure for G1A U2G G6A A43C A69G A70G: -0.238; for U2C G6A C27U A43C C66U A69G A70U C71U: -0.351; for U2G G6U C27U C46U A69G C71U: -0.205.
Under G6A C71U stands -0.23.
The same measure for G1A G6A C66U A69G A70G C71U: -0.145; for G6A C27U A43C A70G: -0.213; for U2C G6A C27U A43C: -0.0322.
As to G6A A43C C46U A70G, the “yeast fitness (ln)” value was -0.0876.
The same measure for G1A U2G A43C C46U C66A A70G: -0.26; for G1A U2C G6U C27U C46U C66A A70U: -0.0687.
The same measure for G1A U2G C46U A69G A70U C71U: -0.0215; for U2G G6U A43C: -0.129; for G1A C27U A43C A69G A70U: -0.389.
Under G1A U2C C27U C66U A69G A70G C71U stands -0.585; under C27U A43C C66U A69G, -0.384.
